Bioassay records as filed in PubChem.
This is a sample that favours compounds with a hit; in the whole collection about 1.9% have one here.
CHRM4 agonist: CHRM4 agonism in calcium assay; P08173; CHO-K1 hM4/Gqi5, Fluo-8 calcium fluorescence; vehicle 0%, full acetylcholine response 100%; activation, % at 3 µM; hit rate 0.14% among 360,000; AID 624127;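 active means activation above the run mean over all test wells plus 3 SD, cut at about 32% in these data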;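 further: peak over basal fluorescence ratio per well then scaled between controls; 0% = DMSO wells and 100% = acetylcholine at EC100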
CHRM5 PAM: potentiates acetylcholine response at human M5 receptor | CHO-K1 hM5, Fluo-8 calcium, ACh EC20 PAM; 0% = ACh EC20, 100% = ACh EC100 | P08912 | activation, % at 3 µM | hit rate 0.3% among 360,000;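 active means activation above the run cutoff, the mean activation of all test compounds plus 3 SD, cut at about 18% in these data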
Target sequence (P08912 whole entry, looked up): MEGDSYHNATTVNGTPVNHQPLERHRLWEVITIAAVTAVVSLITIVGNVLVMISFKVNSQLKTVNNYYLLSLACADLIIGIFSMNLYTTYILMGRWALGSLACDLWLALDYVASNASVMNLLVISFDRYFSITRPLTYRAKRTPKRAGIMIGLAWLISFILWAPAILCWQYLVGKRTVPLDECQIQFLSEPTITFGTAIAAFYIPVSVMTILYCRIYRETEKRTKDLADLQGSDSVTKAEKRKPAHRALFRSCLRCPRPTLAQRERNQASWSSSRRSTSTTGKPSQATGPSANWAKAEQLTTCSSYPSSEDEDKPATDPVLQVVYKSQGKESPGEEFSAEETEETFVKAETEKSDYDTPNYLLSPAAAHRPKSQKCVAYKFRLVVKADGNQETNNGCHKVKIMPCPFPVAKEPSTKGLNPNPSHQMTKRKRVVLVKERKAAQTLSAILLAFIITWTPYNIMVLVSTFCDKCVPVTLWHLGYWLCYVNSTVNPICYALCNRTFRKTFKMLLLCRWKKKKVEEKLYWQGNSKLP
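system = human M5 receptor in CHO-K1 cells | reagent = EC20 acetylcholine as agonist stimulus | compound dosing = single-point, 3 µM nominal | incubation = Fluo-8 loading 80 min at 37 °C plus 30 min room temperature | detection = Fluo-8 calcium dye fluorescence, kinetic read | benchmarks = low control EC20 acetylcholine (0%), high control EC100 acetylcholine (100%)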
M5 antag: antagonists of human muscarinic M5 receptor (CHRM5); inhibition, % at 3 µM; hit rate 0.59% among 360,000; CHO-hM5 cells, Fluo-8 calcium fluorescence, ACh EC80; P08912;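 active means inhibition above a per-plate cutoff, the mean of that plate's test compounds plus 3 SD, cut at about 27% in these data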;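 further: 0% = acetylcholine EC80 with DMSO and 100% = DMSO without agonist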
M4 antag: blocks acetylcholine activation of human M4 receptor | P08173 | CHO-hM4 cells, ACh EC80, Fluo-8 calcium fluorescence | inhibition, % at 3 µM | hit rate 0.73% among 360,000 | AID 624125;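 active means inhibition above its plate's cutoff, the mean inhibition of sample wells plus 3 SD, cut at about 27% in these data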;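 further: 0% = acetylcholine EC80 with DMSO and 100% = DMSO without agonist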
M5 ag: CHRM5 agonism in calcium assay | CHO-K1 hM5 cells, Fluo-8 calcium fluorescence; 0% DMSO wells, 100% maximal acetylcholine response | activation, % at 3 µM | hit rate 0.19% among 360,000 | AID 624037;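 active means activation above the run's mean over test compounds plus 3 SD, cut at about 23% in these data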;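 further: signal is peak over basal fluorescence ratio across the kinetic read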
CHRM4 PAM: potentiates acetylcholine response at human M4 receptor | P08173 | CHO-K1 hM4/Gqi5, Fluo-8 calcium fluorescence, ACh EC20; 0% = ACh EC20, 100% = maximal ACh | activation, % at 3 µM | hit rate 0.4% among 360,000;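 active means activation above its plate's cutoff, the mean activation of sample wells plus 3 SD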
* hit, by the source's call.

SMILES | CHRM4 agonist | CHRM5 PAM | M5 antag | M4 antag | M5 ag | CHRM4 PAM
Cc1cccc(N2C(=O)c3ccc(C(=O)Nc4c[nH]c(=O)[nH]c4=O)cc3C2=O)c1 | 1.1 | 5.7 | -5.3 | 27.4* | -0.8 | 15.6
OC[C@@H]1CN(Cc2ccc(-c3ccccc3)cc2)C[C@H](n2cnc3c(Nc4ccccc4)ncnc32)O1 | 21.0 | -14.5 | 22.0 | 37.2* | 3.3 | -10.5
COc1ccc(-c2nnc(-c3ccc(OCC(C)C)cc3)o2)cc1 | 1.8 | 9.0 | -6.3 | -5.6 | -3.7 | 22.1*
O=C(CN1CCN(c2ccccc2)CC1)Nc1ccncc1 | 3.3 | 0.8 | 5.4 | -9.8 | 2.8 | -3.5
Cc1ccc(NC(=O)C2C3CCC(O3)C2C(=O)O)c(Br)c1 (stereo not drawn) | 0.6 | 18.6* | -5.3 | -4.0 | 4.4 | 5.6
COc1ccc(NC(=O)c2cc(=O)c3ccccc3o2)cc1Cl | 6.3 | 11.6 | 20.8 | 18.1 | 0.1 | 23.4*
C/C(Cn1nnc([N+](=O)[O-])n1)=N\NC(=O)c1ccc(C)cc1 | 0.9 | -3.4 | 4.9 | 1.9 | -0.5 | 8.4
Nc1ccc2c(c1)Cc1cc([N+](=O)[O-])ccc1-2 | 10.9 | -12.4 | 28.2* | 13.4 | 34.5* | -7.1
O=C1c2ccccc2C(=O)N1CC#CCN1CCN(C(c2ccccc2)c2ccccc2)CC1 | 0.0 | -13.8 | 5.6 | -23.2 | -7.5 | -6.8
Cc1c(N2C(=O)C3C4C=CC(C4)C3C2=O)c(=O)n(-c2ccccc2)n1C (stereo not drawn) | 1.2 | 9.2 | 3.6 | -6.1 | 4.6 | 13.3
Cc1c(CC(=O)O)c(=O)oc2c(C)c3occ(-c4ccccc4)c3cc12 | -1.0 | -0.9 | 12.8 | 45.9* | -5.7 | -16.1
Cc1ccc(CN2C3CCCC2CC(NC(=O)c2ccc(F)cc2)C3)cc1 (stereo not drawn) | 0.6 | -2.1 | -11.0 | 13.3 | -19.6 | -10.4
COc1ccc(OCC(=O)N2CCC(Cc3ccccc3)CC2)cc1 | 3.0 | -0.3 | 3.6 | -23.6 | -4.8 | 8.7
CCN(CC)CCC(=O)N1c2ccccc2Sc2ccc(Cl)cc21 | 0.9 | -18.5 | 98.7* | 97.9* | -1.3 | -17.9
COc1ccc(C(=O)CSC2=NS(=O)(=O)c3cc(Cl)ccc3N2)cc1 | 0.3 | 0.3 | -5.5 | -7.1 | -1.3 | 3.0
CCN1C(=O)/C(=C/c2c(C)nn(C)c2C)SC1=S | 3.6 | -7.0 | 10.6 | 1.9 | -5.1 | 30.5*
CCOC(=O)c1c(C)[nH]c(C(=O)CN2C(=O)NC(C)(c3ccc(C)cc3)C2=O)c1C (stereo not drawn) | 21.0 | 1.8 | 4.9 | -2.5 | 27.3* | 8.6
Cc1cccc(N2CCN(CC(=O)Nc3ccc(S(=O)(=O)N4CCOCC4)cc3)CC2)c1C | 19.2 | -11.9 | 33.8* | 5.9 | 3.2 | -6.7
COc1cc(NC(=O)c2c(F)c(F)c(OC)c(F)c2F)ccc1NC(=O)c1cccs1 | 5.1 | 3.6 | -1.7 | -7.6 | -4.3 | 1.1
S=c1[nH]nc(-c2ccco2)n1-c1cccc2ccccc12 | 0.7 | 45.8* | 12.8 | 5.3 | 2.3 | 5.9
COCC(C)NC(=O)Cc1ccc(F)cc1 (stereo not drawn) | 0.6 | 0.3 | -7.6 | -4.8 | 0.1 | 7.8
Cc1ccc(-n2c(-c3ccc(Cl)cc3)n[nH]c2=S)c(C)c1 | 6.0 | -1.6 | 30.4* | 20.9 | 4.3 | 22.6*
Cc1nn(C)cc1C(C(=O)NC1CCCCC1)N(C(=O)c1cnccn1)c1ccc(Oc2ccccc2)cc1 (stereo not drawn) | 1.5 | 1.3 | -9.4 | -10.8 | -1.9 | 24.2*
CC(OC(=O)c1cccc(S(=O)(=O)N2CCN(C)CC2)c1)C(=O)Nc1ccc(C(N)=O)cc1 (stereo not drawn) | 0.5 | -8.6 | 3.3 | -4.4 | 3.5 | 5.3
NC(=O)CSc1nc2c(sc3ccccc32)c(=O)n1CCCN1CCOCC1 | 0.5 | 0.5 | -1.4 | 8.4 | -1.0 | -3.8
SMILES | CHRM4 agonist | CHRM5 PAM | M5 antag | M4 antag | M5 ag | CHRM4 PAM
C[C@H](CO)N1C[C@H](C)[C@@H](CN(C)Cc2ccc(O)cc2)OCc2cnnn2CCCC1=O | -0.9 | 1.6 | 3.8 | -1.9 | -0.8 | 6.7
CCCCC(=O)Nc1ccc2c(c1)nc1n2CCOC1 | 0.5 | -1.1 | -5.5 | -9.0 | -0.5 | 2.2
Cc1ccccc1N(Cc1cc(=O)[nH]c2ccccc12)C(=O)C(C)C | 2.3 | -1.2 | -4.7 | -15.1 | -1.6 | -5.7
O=C(CN1CCc2ccccc2C1)Nc1ccc(F)cc1 | 0.8 | 2.6 | 0.5 | 3.5 | 3.6 | -3.3
CCOC(=O)C1CCCN(c2c(NCCc3ccccc3)c(=O)c2=O)C1 (stereo not drawn) | 0.6 | 4.0 | -0.4 | -1.3 | 0.4 | -3.6
O=C(Nc1cccc(Cl)c1)Nc1ccc2nccnc2c1 | 27.3 | -23.4 | 15.2 | 9.4 | 14.1 | -14.3
CNC(=O)C12CC3CC(C1)CC(c1ccc(C)cc1)(C3)C2 | 0.0 | 1.4 | -1.1 | 9.1 | 1.4 | -0.8
COc1ccc(-c2nc(-c3cccc(C(F)(F)F)c3)no2)cc1OC | 1.2 | -0.1 | -4.6 | -0.6 | -1.4 | 29.7*
COCCN(C)Cc1nc(C(c2ccccc2)c2ccccc2)no1 | -0.8 | 4.6 | 3.8 | 2.0 | -13.8 | -0.3
COc1ccc(CN(C)C(=O)c2cc(-c3ccc(OC)c(OC)c3)nc3ccccc23)c(OC)c1 | 13.2 | -8.2 | 19.8 | 26.6* | -4.9 | -11.0
CSc1ccc(CCNC(=O)Cn2ncc3c([nH]c4ccccc43)c2=O)cc1 | 2.2 | -3.0 | 18.8 | 16.5 | -3.9 | 15.4*
CCN1CCc2c(sc(NC(=O)Nc3ccc(Cl)c(Cl)c3)c2C(N)=O)C1 | 123.8* | -19.2 | 58.0* | 51.2* | 76.7* | -43.7
Cc1ccc(-n2nc(C)cc2N)c(C)c1 | 0.9 | 7.8 | -16.1 | 0.9 | -1.8 | 0.6
CCOC(=O)c1cnc(-n2nc(C)cc2C)nc1NCc1ccccc1 | 0.3 | -12.6 | 6.6 | 16.8 | -5.6 | -11.5
O=C(Cn1ncc2c([nH]c3ccccc32)c1=O)NCCc1ccc(Cl)cc1 | 1.4 | -5.4 | 8.2 | 3.6 | -1.4 | -3.4
CC1CCCC(NC(=O)COC(=O)c2ccc([N+](=O)[O-])o2)C1C (stereo not drawn) | 0.5 | -11.3 | 20.2 | 7.5 | -2.9 | -2.7
CCOC(=O)N1CCC(N2CCN(CCC(C)C)C(CCO)C2)CC1 (stereo not drawn) | 0.8 | -2.6 | -2.9 | 62.8* | -9.7 | -16.9
CCC(C)NC(=O)C(NS(=O)(=O)c1cccc2nsnc12)c1ccccc1 (stereo not drawn) | 0.6 | 35.2* | -2.1 | -15.4 | -9.4 | 4.9
CNc1nc(NCc2ccccc2)c2ccccc2n1 | 6.3 | 1.4 | -5.8 | 1.9 | 0.9 | -5.3
COc1ccc(-c2cc(C(=O)N(C)Cc3cccc(OC)c3OC)c3ccccc3n2)cc1OC | 17.1 | -10.7 | 15.9 | 3.9 | 0.0 | -6.0
COc1ccc(Nc2sc(C(=O)c3ccc(Cl)cc3)c(N)c2C(=O)Nc2ccccc2OC)cc1 | 73.6* | -2.6 | 22.1 | 49.8* | 38.6* | -27.6
Cc1noc(C)c1COc1ccccc1C(=O)NCc1ccccc1Cl | 6.1 | -37.6 | 98.9* | -7.5 | 0.4 | 0.5
